A selection: hits, their analogues and other compounds. The true share with any hit is near 2.6%.
PRMT1 inh: PRMT1 methyltransferase inhibitors, primary screen, biochemical, fluorescence polarization; Protein arginine N-methyltransferase 1 (Homo sapiens), Q99873; recombinant PRMT1, activity-based probe fluorescence polarization; inhibition, % at 2.79 µM; 370,000 compounds, 1.3% hits; AID 652257, 2013;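 active = inhibition above about 21% made by adding two undisclosed values, limit read from the data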
mABHD4 FP: ABHD4 inhibitors, primary screen, biochemical, fluorescence polarization, mouse | (Lyso)-N-acylphosphatidylethanolamine lipase (Mus musculus), Q8VD66 | purified mABHD4, FP-Rh probe fluorescence polarization | inhibition, % at 8.92 µM | 370,000 compounds, 0.54% hits | AID 720543, 2013;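 active = inhibition exceeding the mean over every tested compound plus 3 SD, cut at about 30% in these data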;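 note: 0% = plate median of compound wells and 100% = S159A mutant with DMSO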
Target sequence (Q8VD66 whole entry, looked up): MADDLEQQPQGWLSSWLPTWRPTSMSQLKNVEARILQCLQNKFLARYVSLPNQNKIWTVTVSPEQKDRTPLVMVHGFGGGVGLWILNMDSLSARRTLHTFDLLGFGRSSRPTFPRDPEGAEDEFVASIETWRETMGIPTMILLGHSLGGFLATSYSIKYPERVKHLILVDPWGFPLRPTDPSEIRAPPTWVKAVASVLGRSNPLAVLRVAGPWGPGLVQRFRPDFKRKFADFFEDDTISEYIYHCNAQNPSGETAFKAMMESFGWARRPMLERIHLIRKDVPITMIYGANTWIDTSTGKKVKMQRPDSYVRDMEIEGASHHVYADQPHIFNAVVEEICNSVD
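Assay system: mABHD4 protein; medium: HEPES pH 7.0, NaCl, Pluronic buffer; dosing: 8.92 µM, single dose; schedule: 45 min + 60 min at 25 °C; signal: FP readout, ex 525 nm / em 598 nm; read-out: normalized percent inhibition of probe labeling; repeats: single replicate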
SIAE primary: human SIAE inhibitors, primary screen, biochemical, fluorescence polarization, FP-Rh probe, 1536-well HTS. 370,000 compounds, 0.69% hits. inhibition, % at 9.66 µM. SIAE FP-Rh probe binding. Sialate O-acetylesterase (Homo sapiens), Q9HAT2;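 active = inhibition above a cutoff: mean of compounds within the control limits plus 3 SD of those, cut at about 17% in these data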;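 note: 0% = plate median of compound wells and 100% = probe without SIAE protein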
HTRA1 inhibitor: HTRA1 serine protease inhibitors, primary screen, biochemical, fluorescence polarization, HTS | Q92743 | recombinant HTRA1, FP-rhodamine activity-based probe | inhibition, % at 5.96 µM | 340,000 compounds, 0.5% hits; in the data active = inhibition above about 36%;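 note: 0% = enzyme with DMSO and 100% = wells lacking enzyme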
TCR CD3 inh: inhibitors of human TCR-CD3 interaction, primary screen, biochemical, fluorescence, TAMRA-labeled TCR probe; T-cell receptor (TCR); inhibition, % at 9.4 µM; 360,000 compounds, 0.37% hits; AID 651800, 2012; in the data active = inhibition above about 19%;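 note: recombinant mutant TCR 2C K166C tagged with TAMRA read by polarization; 0% = receptor in buffer alone and 100% = receptor with positive control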
PRMT1 confirm: PRMT1 methyltransferase inhibitors, confirmation, biochemical, fluorescence polarization, triplicate; recombinant His-PRMT1, activity-based probe fluorescence polarization; inhibition, % at 2.79 µM; AID 687036, 2013; shares compounds with PRMT1 inh; 3,300 compounds, 42% hits;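 active = mean inhibition across replicates above the hit cutoff derived for the earlier primary screen, cut at about 22% in these data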
* marks the source's active call; other numbers are inactive results; nt = not tested or not shown.

SMILES	PRMT1 inh	mABHD4 FP	SIAE primary	HTRA1 inhibitor	TCR CD3 inh	PRMT1 confirm
CCOC(=O)c1c(-c2ccc(C)o2)csc1NC(=O)CN1CCCCC1	43.4*	-2.3	3.0	-23.5	-1.9	9.0
O=C(/C=C/c1ccccc1)CCN1CCCCC1	25.1*	6.7	-2.7	6.0	-0.9	49.7*
CCc1ccccc1-c1cc(C(=O)OC)c2n(c1=O)CCC2	-0.9	6.6	-3.3	nt	nt	nt
CCOC(=O)[C@]12CCCCC/C=C\1N(CCc1ccc(Cl)cc1)C(=O)[C@H]2CC(=O)N1CCCCC1	2.1	5.2	0.7	nt	nt	nt
COc1cccc(/C=N/NC(=O)CNC(=O)COc2ccccc2)c1O	-4.0	-0.8	4.0	4.0	0.3	nt
CCOC(=O)C1Nc2ccc(C(=O)O)cc2C2C=CCC12 (stereo not given)	30.2*	25.4	-3.3	25.1	8.4	37.5*
COC(=O)[C@]12C[C@H](CC(=O)NCC34CC5CC(CC(C5)C3)C4)C(=O)N(CCC3=CCCCC3)C1=C[C@H](C(C)C)O[C@@H]2C1CC1	-2.9	4.1	-3.7	nt	nt	nt
Cc1ccc(C(=O)NCCc2cccc(Cl)c2)cc1[N+](=O)[O-]	0.0	-4.5	5.4	-4.9	0.8	nt
O=C1CSC(=S)N1/N=C/c1cccnc1	48.0*	11.0	9.1	-1.4	-5.6	8.2
C[C@@H]1OC(C2CCCCC2)N(C)[C@H]2C[C@H]3c4[nH]c5c(-c6ccc7c(c6)OCO7)cccc5c4CCN3C[C@@H]12 (stereo not given in full)	0.8	29.1	-1.1	nt	nt	nt
O=C(Nc1ccc(Cl)cc1Cl)OC1CCC12CCC(c1ccccc1)CC2 (stereo not given)	4.1	-11.4	6.1	nt	nt	nt
O=C(Nc1ccccc1)OC[C@@H]1CSCCS(=O)(=O)N1	0.5	-1.5	-9.0	nt	-4.2	nt
O=C(NN1C(=O)/C(=C\c2ccc(O)c([N+](=O)[O-])c2)SC1=S)c1ccccc1Cl	5.9	16.7	-4.6	-1.9	-11.0	nt
C=CCN1CCc2cc(O)c(O)cc2C(c2ccccc2)C1 (stereo not given)	-2.2	3.7	8.0	5.1	5.6	nt
CCOC(=O)C1=C(C)NC(=S)NC1c1ccc(-c2ccc(Cl)cc2)o1 (stereo not given)	41.9*	-12.2	2.0	-21.6	-0.8	5.3
O=C(COC(=O)c1ccc2ncsc2c1)Nc1cccc(Cl)c1	33.1*	-23.5	-18.3	-28.6	-9.6	1.6
CS/C(=N\S(=O)(=O)c1cccs1)NC(=O)CSc1nc2ccccc2s1	28.3*	-3.4	-9.6	5.9	14.9	33.2*
CCN(Cc1ccccc1)S(=O)(=O)CCNC(=O)c1ccccc1	32.5*	1.2	1.9	1.8	-4.7	0.7
Cc1ccc(-c2csc3n[nH]c(=S)n23)cc1	60.7*	-5.5	16.6	-4.0	0.6	7.4
Cc1cnc(NC(=O)Cc2ccc(S(=O)(=O)N3CCOCC3)s2)s1	38.3*	3.6	3.5	-6.5	-1.9	11.6
N=C1/C(=C\c2coc3ccccc3c2=O)C(=O)N=C2SC=CN12	36.4*	-7.7	-6.6	-13.4	-11.5	31.6*
O=C(COC(=O)c1ccc2ncsc2c1)NCc1cccc(Cl)c1	5.2	-9.5	-5.0	-20.3	-7.1	nt
CC(COc1cccc(Br)c1)CN1CCC(C(O)(c2ccccc2)c2ccccc2)CC1 (stereo not given)	-2.6	8.7	4.2	nt	nt	nt
CCOC(=O)[C@]12CCCC3=C1N(CCC3)C(=O)[C@@H](CC(=O)NCc1cccc(C(F)(F)F)c1)C2	8.4	3.9	-1.8	nt	nt	nt
Cc1ccc2cc(CN(Cc3ccco3)C(=O)c3cccs3)c(=O)[nH]c2c1	29.6*	-2.3	-5.0	-12.1	-2.7	2.1
Cc1cccc(S(=O)(=O)C(C#N)c2nc3ccccc3nc2N2CCCC2)c1 (stereo not given)	25.2*	7.8	-11.8	20.5	-2.3	5.0
CC(=O)N(c1cccc(C)c1)C1SC(=O)N(c2ccccc2)C1=O (stereo not given)	32.1*	-1.7	-8.0	-1.1	-1.4	22.6*

Assay outcomes (PubChem BioAssay)
